What all share (assay type): functional, cell-based
For assay [1], the target named is T1, Cysteinyl leukotriene receptor 2 (Homo sapiens, UniProt Q9NS75).
T1 sequence (Q9NS75 whole entry): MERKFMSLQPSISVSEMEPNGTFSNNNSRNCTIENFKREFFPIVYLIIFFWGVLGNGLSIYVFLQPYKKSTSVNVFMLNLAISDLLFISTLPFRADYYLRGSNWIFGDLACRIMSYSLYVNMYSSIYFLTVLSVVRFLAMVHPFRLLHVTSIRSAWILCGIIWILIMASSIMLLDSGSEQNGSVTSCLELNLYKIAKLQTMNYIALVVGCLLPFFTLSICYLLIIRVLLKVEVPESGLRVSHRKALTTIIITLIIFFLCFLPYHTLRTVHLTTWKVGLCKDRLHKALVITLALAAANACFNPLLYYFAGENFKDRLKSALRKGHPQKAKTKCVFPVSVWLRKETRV
Put plainly: (§1) Antagonist activity at human recombinant CysLT2 receptor expressed in human HEK293 cells assessed as reduction in LTD4-induced cytosolic free Ca2+ level after 30 mins by fluorescence assay relative to control. The method in brief: (§2)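 HEK293 cells stably transfected with pcDNA3.1(+)-hCysLT2 were grown at 37 °C in 5% CO2 and plated. After 24 h they were preincubated for 30 min in BSS with or without test compound. Cells were then stimulated with LTD4, with ATP as a positive stimulus. [Ca2+]i fluorescence was read at 37 °C (ex 485/em 525 nm). The response was taken as peak minus basal and expressed as % of BSS-only control.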

Assay [2] concerns the target T2, Cysteinyl leukotriene receptor 2 (Homo sapiens) (UniProt Q9NS75).
T2 sequence (whole entry): T1 sequence (Q9NS75 whole entry)
Described as §1. The method in brief: as §2

Assay [3] concerns the target T3, Cysteinyl leukotriene receptor 1 (Homo sapiens) (UniProt Q9Y271).
T3 sequence (whole entry): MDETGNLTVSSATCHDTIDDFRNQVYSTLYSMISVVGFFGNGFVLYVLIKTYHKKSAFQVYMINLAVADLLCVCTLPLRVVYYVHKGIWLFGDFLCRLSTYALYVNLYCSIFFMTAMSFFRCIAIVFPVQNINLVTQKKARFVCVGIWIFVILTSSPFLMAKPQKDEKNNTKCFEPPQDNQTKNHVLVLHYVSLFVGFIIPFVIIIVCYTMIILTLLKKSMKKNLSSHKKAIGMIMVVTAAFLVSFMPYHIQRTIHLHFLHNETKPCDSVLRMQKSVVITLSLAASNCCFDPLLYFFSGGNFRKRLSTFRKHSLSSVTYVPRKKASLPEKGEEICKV
Put plainly: Antagonist activity at CysLT1 receptor (unknown origin) expressed in human dU937 cells assessed as reduction in LTD4-induced cytosolic free Ca2+ level at 1 uM after 30 mins by fluorescence assay relative to control.

For assay [4], the target named is T2, Cysteinyl leukotriene receptor 2 (Homo sapiens). Put plainly: Antagonist activity at human recombinant CysLT2 receptor expressed in human HEK293 cells assessed as reduction in LTD4-induced cytosolic free Ca2+ level at 1 uM after 30 mins by fluorescence assay relative to control. The method in brief: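 HEK293 cells stably transfected with pcDNA3.1(+)-hCysLT2 were grown at 37 °C in 5% CO2 and plated. After 24 h they were preincubated for 30 min in BSS with or without test compound. Cells were then stimulated with LTD4, with ATP as a positive stimulus. The response was taken as peak minus basal and expressed as % of BSS-only control.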

The values that follow come from ChEMBL document CHEMBL2413074, “Structure-based drug design using GPCR homology modeling: toward the discovery of novel selective CysLT2 antagonists” (Eur J Med Chem, 2013).

Each structure is given as a SMILES string.

With `CCCCCCCCCCCCOc1cccc(/C=C/C(=O)c2cc(C(=O)O)ccc2OCC(=O)O)c1`, the IC50 (as a rule, the concentration at which inhibition is half-maximal) in assay [1] turned out to be 0.25 µM. Further, in assay [2], the Activity entry was “Dose-dependent effect”. In addition, in assay [2], the Imax was determined as 80.5%. The inhibition (commonly the drop in the measured response relative to a control, in per cent) in assay [3] stood at 4.8%; in assay [4] it was 70.5%.

On to `O=C(O)COc1ccc(C(=O)O)cc1C(=O)/C=C/c1ccc(OCCCCOc2ccc(Cl)cc2)cc1`, for which, in assay [1], the IC50 worked out at 7.5 µM. In addition, in assay [2], the Activity entry was “Dose-dependent effect” and the Imax worked out at 72.8%. The inhibition in assay [3] was 7%. Further, the inhibition in assay [4] came to 44%.

As for `CCCCCCCCCCCCOc1ccc(/C=C/C(=O)c2ccc(C(=O)O)cc2OCC(=O)O)cc1`, in assay [3], the inhibition was determined as 10.6%.

As for `CCCCCCCCOc1ccc(/C=C/C(=O)c2ccc(C(=O)O)cc2OCC(=O)O)cc1`, in assay [3], the inhibition came to 8.6%.

For the molecule `CCCCCCCCCCCCOc1ccc(/C=C/C(=O)c2cc(C(=O)O)ccc2OCC(=O)O)cc1`, the inhibition in assay [3] stood at 35.7%.

`N#CCOc1cc(C(=O)O)ccc1C(=O)/C=C/c1ccc(OCCCCOc2ccc(Cl)cc2)cc1`: in assay [4], the inhibition came to 10.4%.
